Assay results taken from ChEMBL document CHEMBL1147846, “Synthetic 2',5'-dimethoxychalcones as G(2)/M arrest-mediated apoptosis-inducing agents and inhibitors of nitric oxide production in rat macrophages” (Eur J Med Chem, 2007).

What was measured:
A549 = experiment: Cytotoxicity against human A549 cells by MTT microassay; type: functional, cell-based
Method in brief: (§1)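 MTT microassay in cultured human tumour cells from ATCC. Compounds were dissolved in DMSO and diluted in culture medium to 0.1% DMSO. Controls received medium with 0.1% DMSO, and 5-fluorouracil was the positive control. IC50 is given as mean ± SD, n = 3.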

[1] = Cytotoxicity against human Hep 3B cells by MTT microassay; type: functional, cell-based, Hep 3B2; conditions: Hep3B; method in brief: as §1
HT-29 = experiment: Cytotoxicity against human HT29 cells by MTT microassay; type: functional, cell-based; method in brief: as §1
MCF7 [2] = experiment: Cytotoxicity against human MCF7 cells by MTT microassay; type: functional, cell-based; method in brief: as §1
[3] = Inhibition of beta-glucuronidase release from rat mast cells; type: functional; parameters: Inhibition: concentration or dose not given beside the values; conditions: for IC50: Rattus norvegicus
[4] = Inhibition of histamine release from rat mast cells; type: functional; parameters: Inhibition: concentration or dose not given beside the values; conditions: for IC50: Rattus norvegicus
Neutrophil [5] = experiment: Inhibition of 1 uM fMLP-stimulated beta-Glucuronidase release from rat neutrophils; type: functional, cell-based; conditions: for IC50: Rattus norvegicus, Neutrophil
Method in brief: (§2)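 Rat neutrophils were stimulated with fMLP plus cytochalasin B, and β-glucuronidase and lysozyme release were measured. Trifluoperazine was the positive control. IC50 is mean ± SD, n = 3; where IC50 exceeds 30, % inhibition at 30 is shown.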

Neutrophil [6] = experiment: Inhibition of 5 ug/ml CB-stimulated Lysozyme release from rat neutrophils; type: functional, cell-based; conditions: for IC50: Rattus norvegicus, Neutrophil; method in brief: as §2
Neutrophil [7] = experiment: Inhibition of 0.3 uM fMLP-stimulated superoxide anion generation in rat neutrophils; type: functional, cell-based; conditions: for IC50: Rattus norvegicus, Neutrophil
Method in brief: (§3)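 Rat neutrophils, with superoxide anion generation triggered by either fMLP combined with cytochalasin B or by PMA (3 nM).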

Neutrophil [8] = experiment: Inhibition of 3 nM PMA-stimulated superoxide anion generation in rat neutrophils; type: functional, cell-based; conditions: for IC50: Rattus norvegicus, Neutrophil; method in brief: as §3
RAW [9] = experiment: Inhibition of 1ug/ml LPS-stimulated nitirc oxide accumulation in RAW 264 cells after 24 hrs; type: functional, cell-based, Mus musculus; conditions: for IC50: Mus musculus, RAW, 24 h
Method in brief: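 RAW 264.7 cells were activated with LPS for 24 h. NO was measured as nitrite accumulated in the medium, by Griess reaction. 1400W was the positive control. Results are mean ± SD, n = 3.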

RAW [10] = experiment: Inhibition of 1 ug/ml LPS-stimulated TNFalpha accumulation in RAW 264 cells after 24 hrs; type: functional, cell-based, Mus musculus; conditions: for IC50: Mus musculus, RAW, 24 h
Method in brief: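 RAW 264.7 cells were activated with LPS, and TNF-α formation in the culture medium was measured. Genistein was the positive control. Results are mean ± SD, n = 3.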

MCF7 [11] = experiment: Induction of apoptosis in MCF7 cells assessed as subG1-phase accumulation at 8.7 uM after 24 hrs; type: functional, Homo sapiens
Method in brief: (§4)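 MCF-7 cells were exposed to compound and washed with PBS at each time point. They were fixed in 4% paraformaldehyde/PBS (pH 7.4) for 30 min at room temperature, then permeabilized in 0.1% Triton X-100/0.1% sodium citrate for 2 min at 4 °C. PI staining followed for 30 min at 37 °C. FACScan flow cytometry counted ≥5000 cells. Apoptosis is the sub-G1 DNA fraction; controls received medium; three independent experiments.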

MCF7 [12] = experiment: Induction of apoptosis in MCF7 cells assessed as subG1-phase accumulation at 8.7 uM after 48 hrs; type: functional, Homo sapiens; method in brief: as §4
MCF7 [13] = experiment: Induction of apoptosis in MCF7 cells assessed as subG1-phase accumulation at 8.7 uM after 72 hrs; type: functional, Homo sapiens; method in brief: as §4
MCF7 [14] = experiment: Induction of apoptosis in MCF7 cells assessed as subG1-phase accumulation at 34.7 uM after 24 hrs; type: functional, Homo sapiens; method in brief: as §4
MCF7 [15] = experiment: Induction of apoptosis in MCF7 cells assessed as subG1-phase accumulation at 34.7 uM after 48 hrs; type: functional, Homo sapiens; method in brief: as §4
MCF7 [16] = experiment: Induction of apoptosis in MCF7 cells assessed as subG1-phase accumulation at 34.7 uM after 72 hrs; type: functional, Homo sapiens; method in brief: as §4
MCF7 [17] = experiment: Induction of apoptosis in MCF7 cells assessed as subG1-phase accumulation at 52 uM after 24 hrs; type: functional, Homo sapiens; method in brief: as §4
MCF7 [18] = experiment: Induction of apoptosis in MCF7 cells assessed as subG1-phase accumulation at 52 uM after 48 hrs; type: functional, Homo sapiens; method in brief: as §4
MCF7 [19] = experiment: Induction of apoptosis in MCF7 cells assessed as subG1-phase accumulation at 52 uM after 72 hrs; type: functional, Homo sapiens; method in brief: as §4

Compound	IC50 (A549)	IC50 [1]	IC50 (HT-29)	IC50 (MCF7 [2])	IC50 [3]	IC50 ([4]; read-out: IC50)	IC50 (Neutrophil [5])	IC50 (Neutrophil [6])	IC50 (Neutrophil [7])	Inhibition (Neutrophil [8])	IC50 (Neutrophil [8])	IC50 (RAW [9])	IC50 (RAW [10])	also measured
COc1ccc(OC)c(C(=O)/C=C/c2cccs2)c1	11 µM	8.4 µM	13.3 µM	3.8 µM	> 30 µM	> 30 µM	> 30 µM	14.6 µM	> 30 µM	7.9%	> 30 µM	> 10 µM	> 30 µM	Inhibition [3]: -4.6%; Inhibition [4]: 0.8%; Inhibition (Neutrophil [5]): 38.5%; Inhibition (Neutrophil [7]): 47.2%; Inhibition (RAW [9]): 49.8%; Inhibition (RAW [10]): 5.9%
COc1ccc(OC)c(C(=O)/C=C/c2ccsc2)c1	3.8 µM	5.7 µM	5.3 µM	3.7 µM										
COc1ccc(OC)c(C(=O)/C=C/c2ccco2)c1	27.9 µM	19 µM	24.8 µM	10.5 µM	18.4 µM	> 30 µM	6.2 µM	8.3 µM	3 µM	49.1%	> 30 µM	5.7 µM	4.6 µM	
COc1ccc(OC)c(C(=O)/C=C/c2ccoc2)c1	22.1 µM	12 µM	21.3 µM	18.2 µM										
COc1ccc(OC)c(C(=O)/C=C/c2ccc(C)o2)c1	51.5 µM	26.5 µM	43 µM	10.3 µM	> 30 µM		22.2 µM	17.8 µM	> 30 µM	39%	> 30 µM	> 10 µM	> 10 µM	Inhibition [3]: 12.7%; Inhibition [4]: 17.5%; IC50 [4]: > 30 µM; Inhibition (Neutrophil [7]): 48.1%; Inhibition (RAW [9]): 29.5%; Inhibition (RAW [10]): -10.5%
COc1ccc(OC)c(C(=O)/C=C/c2ccc(C)s2)c1	4.5 µM	3.4 µM	1.8 µM	2.6 µM	> 30 µM	> 30 µM	> 30 µM	> 30 µM	> 30 µM	-11.9%	> 30 µM	6.7 µM	> 30 µM	Activity (MCF7 [11]): 7.52%; Activity (MCF7 [12]): 16.39%; Activity (MCF7 [13]): 41.61%; Activity (MCF7 [14]): 4.05%; Activity (MCF7 [15]): 18.68%; Activity (MCF7 [16]): 62.4%; Activity (MCF7 [17]): 5.09%; Activity (MCF7 [18]): 21.23%; Activity (MCF7 [19]): 63.79%; Inhibition [3]: -2.7%; Inhibition [4]: 43.5%; Inhibition (Neutrophil [5]): 45.6%; Inhibition (Neutrophil [6]): 37.4%; Inhibition (Neutrophil [7]): 49.1%; Inhibition (RAW [10]): 46%
COc1ccc(OC)c(C(=O)/C=C/c2sccc2C)c1	22.2 µM	16.7 µM	19.4 µM	7.6 µM										
COc1ccc(OC)c(C(=O)/C=C/c2ccc(OC/C=C/c3ccccc3)cc2)c1	39.8 µM	17.3 µM	26.3 µM	19 µM	> 30 µM	> 30 µM	> 30 µM	> 30 µM	> 10 µM	4.1%	> 10 µM	> 30 µM	> 30 µM	Inhibition [3]: -11.2%; Inhibition [4]: 0.3%; Inhibition (Neutrophil [5]): 18.8%; Inhibition (Neutrophil [6]): 33.1%; Inhibition (Neutrophil [7]): -71.9%; Inhibition (RAW [9]): 27.9%; Inhibition (RAW [10]): 15%
COc1ccc(OC)c(C(=O)/C=C/c2ccc(OC(=O)/C=C/c3ccc(C)cc3)cc2)c1	29.7 µM	29 µM	16.4 µM	12.6 µM										
COc1ccc(/C=C/C(=O)Oc2ccc(/C=C/C(=O)c3cc(OC)ccc3OC)cc2)cc1	60.4 µM	42.6 µM	23 µM	4.1 µM										
COc1ccc(OC)c(C(=O)/C=C/c2ccc(Br)o2)c1	14.9 µM	11 µM	15.2 µM	11 µM	> 30 µM	> 30 µM	> 30 µM	> 30 µM	19.7 µM	-2.2%	> 30 µM	12.8 µM	> 30 µM	Inhibition [3]: -13.3%; Inhibition [4]: 6.3%; Inhibition (Neutrophil [5]): 36.9%; Inhibition (Neutrophil [6]): 33.4%; Inhibition (RAW [10]): 35.6%
COc1ccc(OC)c(C(=O)/C=C/c2ccc(OC(=O)/C=C/c3cc(OC)c(OC)c(OC)c3)cc2)c1	36.7 µM	23.2 µM	23.8 µM	6.4 µM										
CC(=N)NCc1cccc(CN)c1 [1400W]												5.2 µM		
CC(=O)O[C@H](CC=C(C)C)C1=CC(=O)c2c(O)ccc(O)c2C1=O [ACETYLSHIKONIN]					2.2 µM	2 µM								
c1ccc2c(c1)[I+]c1ccccc1-2 [DIPHENYLENEIODONIUM CHLORIDE]									5.8 µM		3.3 µM			
O=c1[nH]cc(F)c(=O)[nH]1 [FLUOROURACIL]	3.1 µM	0.6 µM	0.6 µM	1.5 µM										
O=c1c(-c2ccc(O)cc2)coc2cc(O)cc(O)c12 [GENISTEIN]													18.1 µM	
CN1CCN(CCCN2c3ccccc3Sc3ccc(C(F)(F)F)cc32)CC1 [TRIFLUOPERAZINE]							13.2 µM	12.7 µM						
